Data taken from ChEMBL document CHEMBL1137560, “Synthesis and monoamine oxidase inhibitory activity of new pyridazine-, pyrimidine- and 1,2,4-triazine-containing tricyclic derivatives” (J Med Chem, 2007).

Columns and labels:
[1] = target: T1, Amine oxidase [flavin-containing] B (Rattus norvegicus, UniProt P19643); assay: Inhibition of MAOB in rat brain mitochondria
T1 sequence (P19643 whole entry): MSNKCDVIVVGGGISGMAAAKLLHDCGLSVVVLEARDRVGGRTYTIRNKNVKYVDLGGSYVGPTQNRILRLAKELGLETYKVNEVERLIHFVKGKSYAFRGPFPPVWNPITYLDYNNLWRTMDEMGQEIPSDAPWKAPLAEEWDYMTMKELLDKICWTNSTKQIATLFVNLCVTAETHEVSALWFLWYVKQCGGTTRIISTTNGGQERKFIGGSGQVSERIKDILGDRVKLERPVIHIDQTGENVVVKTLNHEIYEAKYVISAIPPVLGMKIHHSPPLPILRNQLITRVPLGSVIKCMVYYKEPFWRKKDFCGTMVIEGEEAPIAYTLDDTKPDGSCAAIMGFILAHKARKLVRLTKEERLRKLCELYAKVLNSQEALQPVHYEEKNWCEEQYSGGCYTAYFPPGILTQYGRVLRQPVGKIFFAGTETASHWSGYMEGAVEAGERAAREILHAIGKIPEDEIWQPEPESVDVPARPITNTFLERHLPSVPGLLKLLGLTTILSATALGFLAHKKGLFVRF
How it was run: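 MAO-B measured in rat brain mitochondrial suspension after 5 min preincubation with clorgyline. Incubations at pH 7.40 (isotonic phosphate/KCl) and 37 °C, 5% DMSO cosolvent. Kynuramine 60 µM (its KM); 4-hydroxyquinoline formation read continuously at 314 nm. Highest concentration 100 µM; IC50 derived by hyperbolic equation fit.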

[2] = target: T2, Amine oxidase [flavin-containing] A (Rattus norvegicus, UniProt P21396); assay: Inhibition of MAOA in rat brain mitochondria at 10 uM
T2 sequence (P21396 whole entry): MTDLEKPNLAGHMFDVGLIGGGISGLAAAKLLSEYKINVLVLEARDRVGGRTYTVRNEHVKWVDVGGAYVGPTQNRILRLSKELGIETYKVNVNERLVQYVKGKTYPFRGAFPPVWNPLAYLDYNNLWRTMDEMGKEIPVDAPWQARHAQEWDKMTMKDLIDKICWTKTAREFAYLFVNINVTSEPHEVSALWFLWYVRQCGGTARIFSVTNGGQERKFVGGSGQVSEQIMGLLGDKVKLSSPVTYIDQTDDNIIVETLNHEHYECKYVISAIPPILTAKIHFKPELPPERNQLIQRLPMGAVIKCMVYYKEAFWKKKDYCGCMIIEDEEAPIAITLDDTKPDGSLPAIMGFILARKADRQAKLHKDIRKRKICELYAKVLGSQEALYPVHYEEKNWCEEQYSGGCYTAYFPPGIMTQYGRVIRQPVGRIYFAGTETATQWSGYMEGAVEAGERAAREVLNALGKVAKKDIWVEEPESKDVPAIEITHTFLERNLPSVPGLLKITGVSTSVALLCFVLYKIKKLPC

[3] = target: T1, Amine oxidase [flavin-containing] B; assay: Inhibition of MAOB in rat brain mitochondria at 10 uM
[4] = target: T2, Amine oxidase [flavin-containing] A; assay: Inhibition of MAOA in rat brain mitochondria
How it was run: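 Rat brain mitochondrial suspension, isotonic Na2HPO4/KH2PO4–KCl buffer, pH 7.40, 37 °C, with 5% DMSO cosolvent. Preincubated 5 min with selegiline to isolate MAO-A. Continuous spectrophotometric assay: 90 µM kynuramine (its KM) oxidized to 4-hydroxyquinoline, followed at 314 nm. Top concentration tested 100 µM; IC50 calculated from a hyperbolic equation.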

[5] = target: T2, Amine oxidase [flavin-containing] A; assay: Inhibition of MAOA in rat brain mitochondria at 50 uM
[6] = target: T1, Amine oxidase [flavin-containing] B; assay: Inhibition of MAOB in rat brain mitochondria at 50 uM
[7] = target: T1, Amine oxidase [flavin-containing] B; assay: Inhibition of MAOB in rat brain mitochondria at 25 uM
How it was run: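 Rat brain mitochondrial suspension, pre-treated 5 min with clorgyline to isolate MAO-B. Kynuramine substrate at 60 µM (its KM) in isotonic Na2HPO4/KH2PO4/KCl buffer, pH 7.40, 37 °C, with 5% DMSO cosolvent. 4-Hydroxyquinoline formation followed continuously at 314 nm. Percent inhibition taken at the compound's maximum solubility; means ± SEM of three experiments, each run in duplicate.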

[8] = target: T1, Amine oxidase [flavin-containing] B; assay: Inhibition of MAOB in rat brain mitochondria at 20 uM
[9] = target: T2, Amine oxidase [flavin-containing] A; assay: Inhibition of MAOA in rat brain mitochondria at 1 uM
[10] = target: T1, Amine oxidase [flavin-containing] B; assay: Inhibition of MAOB in rat brain mitochondria at 1 uM

| SMILES | IC50 [1] [µM] | inhibition at 10 µM [2] [%] | IC50 [4] [µM] | also measured |
| --- | --- | --- | --- | --- |
| Nc1cccc(-c2nnc3c(n2)-c2ccccc2C3=O)c1 |  | 12 |  | inhibition at 10 µM [3]: 17% |
| c1ccc2c(c1)nnc1c3ccccc3[nH]c21 |  |  | 29.7 | inhibition at 50 µM [6]: 29% |
| c1ccc2c(c1)CCc1c-2[nH]c2ccccc12 |  |  | 12 | inhibition at 25 µM [7]: 38% |
| O=C1c2ccccc2-c2nc(-c3cccc([N+](=O)[O-])c3)nnc21 | 0.08 | 23 |  |  |
| c1ccc(-c2ncc3c(n2)Cc2ccccc2-3)cc1 | 13 |  | 16.7 |  |
| c1ccc(-c2ncc3c(n2)-c2ccccc2C3)cc1 |  |  | 18 | inhibition at 20 µM [8]: 37% |
| O=C(c1ccccc1)c1cnncc1-c1ccc(Cl)cc1 | > 100 |  | 30.8 |  |
| Cc1ncc2c(n1)C(=O)c1ccccc1-2 | 9.4 |  | 47.1 |  |
| O=C1c2ccccc2-c2cnc(-c3cccc([N+](=O)[O-])c3)nc21 |  |  |  | inhibition at 1 µM [9]: 5%; inhibition at 1 µM [10]: 12% |
| O=C1c2ccccc2-c2nnc(-c3cccc([N+](=O)[O-])c3)nc21 | 0.912 | 3 |  |  |

Continued, in another order:

| IC50 [1] [µM] | inhibition at 10 µM [2] [%] | IC50 [4] [µM] | SMILES | also measured |
| --- | --- | --- | --- | --- |
| 2.51 | 0 |  | O=C1c2ccccc2-c2nnc(COc3ccccc3)cc21 |  |
|  | 0 |  | O=C1c2ccccc2-c2nnc(COc3ccc(C(F)(F)F)cc3)cc21 | inhibition at 10 µM [3]: 48% |
| 55 |  | > 100 | O=C1c2ccccc2-c2nnc(OCc3ccccc3)cc21 |  |
| 38 |  |  | O=C1c2ccccc2-c2nn(-c3ccccc3)c(=O)cc21 | inhibition at 50 µM [5]: 46% |
| 34 |  | 21.6 | O=C1c2ccccc2-c2ncnc(-c3ccccc3)c21 |  |
| 1.9 | 12 |  | O=C1c2ccccc2-c2nnc(COc3ccc(F)cc3)cc21 |  |
| 6.31 | 21 |  | O=C1c2ccccc2-c2nc(-c3ccccc3)nnc21 |  |
